# Data published in ChEMBL document CHEMBL5724801, “EUbOPEN Chemogenomics Library - Multiplex” (2024).
# Several values for one entry are separate records, joined by “and”; a condition that tells them apart may be missing. Equal entries are not always repeated. Non-standard residues stand in square brackets, D forms with d. Residues, ends and D or L forms follow the SMILES beside them.
# System: Fibroblast
# Assay: Multiplex assay against human fibroblast
# Format: toxicity, cell-based
# Conditions: 12 h, 1 µM, compound concentration 1 uM
# In short: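 Live cells carried four stains from seeding: Hoechst33342, BioTracker Green Microtubule Cytoskeleton Dye, MitoTracker Red and Annexin V Alexa Fluor 680. They were imaged on a CQ1 microscope at 37°C and 5% CO2 after compound addition. Using CellPathfinder machine-learning gating, cells were split into Hoechst high-intensity objects or normal cells, normal cells into healthy, pyknosed or fragmented nuclei, and pyknosed cells into mitotic or apoptotic; tubulin, mitochondrial-mass and membrane-permeability phenotypes are per cents of healthy-nucleus cells.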
Structure (SMILES),Population Apoptotic (%),Population Fragmented Nuclei (%),Population Healthy Nuclei (%),Population Hoechst High Intensity Objects (%),Population Membrane Permeable-Phenotype (%),Population Mitochondria Different-Phenotype (%),Population Mitotic Cells (%),Population Normal (%),Population Pyknosed Nuclei (%),Population Tubulin-Different-Phenotype (%)
CC(C)C[C@@H]1NC(=O)[C@@H](C(C)C)NC(=O)[C@@H]2CCCN2C(=O)[C@@H](CC(=O)O)NC(=O)[C@@H](Cc2c[nH]c3ccccc23)NC1=O [BQ-123] (cyclo(L[dW][dD]P[dV])),57% and 21%,18% and 22%,68% and 58%,0% and 3%,1% and 5%,11% and 2%,42% and 78%,100% and 96%,13% and 18%,31%
CN(C)c1ccnc2sc3c(=O)n(N4CCCCCC4)cnc3c12,42% and 30%,17% and 28%,64% and 51%,3% and 6%,1% and 10%,3%,57% and 70%,96% and 93%,18% and 19%,29% and 44%

# Same assay, conditions: 12 h, 1 µM, compound concentration 1 uM
row,Structure (SMILES),Total Cell Count
1,CC(C)C[C@@H]1NC(=O)[C@@H](C(C)C)NC(=O)[C@@H]2CCCN2C(=O)[C@@H](CC(=O)O)NC(=O)[C@@H](Cc2c[nH]c3ccccc23)NC1=O [BQ-123] (cyclo(L[dW][dD]P[dV])),105 and 157
2,CN(C)c1ccnc2sc3c(=O)n(N4CCCCCC4)cnc3c12,144 and 162

# Same assay, conditions: 12 h, 10 µM, compound concentration 10 uM
Structure (SMILES),Population Apoptotic (%),Population Fragmented Nuclei (%),Population Healthy Nuclei (%),Population Hoechst High Intensity Objects (%),Population Membrane Permeable-Phenotype (%),Population Mitochondria Different-Phenotype (%),Population Mitotic Cells (%),Population Normal (%),Population Pyknosed Nuclei (%),Population Tubulin-Different-Phenotype (%)
CC(C)C[C@@H]1NC(=O)[C@@H](C(C)C)NC(=O)[C@@H]2CCCN2C(=O)[C@@H](CC(=O)O)NC(=O)[C@@H](Cc2c[nH]c3ccccc23)NC1=O [BQ-123] (cyclo(L[dW][dD]P[dV])),48% and 33%,15% and 30%,65% and 48%,2%,0% and 4%,9% and 3%,52% and 66%,97%,18% and 20%,33% and 46%
CN(C)c1ccnc2sc3c(=O)n(N4CCCCCC4)cnc3c12,44% and 49%,14% and 31%,58% and 30%,5% and 7%,,14%,55% and 50%,94% and 92%,27% and 38%,75%

# Same assay, conditions: 12 h, 10 µM, compound concentration 10 uM
row,Structure (SMILES),Total Cell Count
1,CC(C)C[C@@H]1NC(=O)[C@@H](C(C)C)NC(=O)[C@@H]2CCCN2C(=O)[C@@H](CC(=O)O)NC(=O)[C@@H](Cc2c[nH]c3ccccc23)NC1=O [BQ-123] (cyclo(L[dW][dD]P[dV])),136 and 134
2,CN(C)c1ccnc2sc3c(=O)n(N4CCCCCC4)cnc3c12,141 and 145

# Same assay, conditions: 24 h, 1 µM, compound concentration 1 uM
Structure (SMILES),Population Apoptotic (%),Population Fragmented Nuclei (%),Population Healthy Nuclei (%),Population Hoechst High Intensity Objects (%),Population Membrane Permeable-Phenotype (%),Population Mitochondria Different-Phenotype (%),Population Mitotic Cells (%),Population Normal (%),Population Pyknosed Nuclei (%),Population Tubulin-Different-Phenotype (%)
CC(C)C[C@@H]1NC(=O)[C@@H](C(C)C)NC(=O)[C@@H]2CCCN2C(=O)[C@@H](CC(=O)O)NC(=O)[C@@H](Cc2c[nH]c3ccccc23)NC1=O [BQ-123] (cyclo(L[dW][dD]P[dV])),53% and 24%,19% and 23%,66% and 57%,1% and 6%,0% and 3%,5% and 3%,46% and 75%,98% and 93%,14% and 18%,24% and 25%
CN(C)c1ccnc2sc3c(=O)n(N4CCCCCC4)cnc3c12,48% and 50%,11% and 24%,67% and 55%,3% and 2%,0% and 10%,3% and 2%,51% and 50%,96% and 97%,21% and 19%,27% and 49%

# Same assay, conditions: 24 h, 1 µM, compound concentration 1 uM
row,Structure (SMILES),Total Cell Count
1,CC(C)C[C@@H]1NC(=O)[C@@H](C(C)C)NC(=O)[C@@H]2CCCN2C(=O)[C@@H](CC(=O)O)NC(=O)[C@@H](Cc2c[nH]c3ccccc23)NC1=O [BQ-123] (cyclo(L[dW][dD]P[dV])),107 and 166
2,CN(C)c1ccnc2sc3c(=O)n(N4CCCCCC4)cnc3c12,143 and 146

# Same assay, conditions: 24 h, 10 µM, compound concentration 10 uM
Structure (SMILES),Population Apoptotic (%),Population Fragmented Nuclei (%),Population Healthy Nuclei (%),Population Hoechst High Intensity Objects (%),Population Membrane Permeable-Phenotype (%),Population Mitochondria Different-Phenotype (%),Population Mitotic Cells (%),Population Normal (%),Population Pyknosed Nuclei (%),Population Tubulin-Different-Phenotype (%)
CC(C)C[C@@H]1NC(=O)[C@@H](C(C)C)NC(=O)[C@@H]2CCCN2C(=O)[C@@H](CC(=O)O)NC(=O)[C@@H](Cc2c[nH]c3ccccc23)NC1=O [BQ-123] (cyclo(L[dW][dD]P[dV])),50% and 29%,19% and 27%,64% and 50%,8% and 0%,1% and 11%,5% and 3%,50% and 70%,91% and 99%,15% and 22%,32% and 50%
CN(C)c1ccnc2sc3c(=O)n(N4CCCCCC4)cnc3c12,57% and 30%,13% and 35%,58% and 41%,5% and 8%,0% and 22%,18% and 24%,42% and 69%,94% and 91%,28% and 22%,63% and 85%

# Same assay, conditions: 24 h, 10 µM, compound concentration 10 uM
row,Structure (SMILES),Total Cell Count
1,CC(C)C[C@@H]1NC(=O)[C@@H](C(C)C)NC(=O)[C@@H]2CCCN2C(=O)[C@@H](CC(=O)O)NC(=O)[C@@H](Cc2c[nH]c3ccccc23)NC1=O [BQ-123] (cyclo(L[dW][dD]P[dV])),123
2,CN(C)c1ccnc2sc3c(=O)n(N4CCCCCC4)cnc3c12,130 and 128

# Same assay, conditions: 48 h, 1 µM, compound concentration 1 uM
Structure (SMILES),Population Apoptotic (%),Population Fragmented Nuclei (%),Population Healthy Nuclei (%),Population Hoechst High Intensity Objects (%),Population Membrane Permeable-Phenotype (%),Population Mitochondria Different-Phenotype (%),Population Mitotic Cells (%),Population Normal (%),Population Pyknosed Nuclei (%),Population Tubulin-Different-Phenotype (%)
CC(C)C[C@@H]1NC(=O)[C@@H](C(C)C)NC(=O)[C@@H]2CCCN2C(=O)[C@@H](CC(=O)O)NC(=O)[C@@H](Cc2c[nH]c3ccccc23)NC1=O [BQ-123] (cyclo(L[dW][dD]P[dV])),50% and 52%,18% and 28%,70% and 56%,3% and 4%,0% and 2%,12% and 4%,50% and 48%,96% and 95%,11% and 15%,25% and 39%
CN(C)c1ccnc2sc3c(=O)n(N4CCCCCC4)cnc3c12,64% and 36%,19% and 36%,70% and 49%,2% and 3%,0% and 6%,0% and 2%,35% and 63%,97% and 96%,10% and 14%,30% and 41%

# Same assay, conditions: 48 h, 1 µM, compound concentration 1 uM
row,Structure (SMILES),Total Cell Count
1,CC(C)C[C@@H]1NC(=O)[C@@H](C(C)C)NC(=O)[C@@H]2CCCN2C(=O)[C@@H](CC(=O)O)NC(=O)[C@@H](Cc2c[nH]c3ccccc23)NC1=O [BQ-123] (cyclo(L[dW][dD]P[dV])),109 and 172
2,CN(C)c1ccnc2sc3c(=O)n(N4CCCCCC4)cnc3c12,143 and 157

# Same assay, conditions: 48 h, 10 µM, compound concentration 10 uM
Structure (SMILES),Population Apoptotic (%),Population Fragmented Nuclei (%),Population Healthy Nuclei (%),Population Hoechst High Intensity Objects (%),Population Membrane Permeable-Phenotype (%),Population Mitochondria Different-Phenotype (%),Population Mitotic Cells (%),Population Normal (%),Population Pyknosed Nuclei (%),Population Tubulin-Different-Phenotype (%)
CC(C)C[C@@H]1NC(=O)[C@@H](C(C)C)NC(=O)[C@@H]2CCCN2C(=O)[C@@H](CC(=O)O)NC(=O)[C@@H](Cc2c[nH]c3ccccc23)NC1=O [BQ-123] (cyclo(L[dW][dD]P[dV])),70% and 46%,26% and 45%,59% and 42%,5% and 6%,1% and 9%,5% and 3%,29% and 53%,94% and 93%,13% and 12%,38% and 51%
CN(C)c1ccnc2sc3c(=O)n(N4CCCCCC4)cnc3c12,73% and 50%,22% and 47%,47% and 42%,8% and 6%,0% and 19%,25% and 13%,26% and 50%,91% and 93%,,76% and 86%

# Same assay, conditions: 48 h, 10 µM, compound concentration 10 uM
row,Structure (SMILES),Total Cell Count
1,CC(C)C[C@@H]1NC(=O)[C@@H](C(C)C)NC(=O)[C@@H]2CCCN2C(=O)[C@@H](CC(=O)O)NC(=O)[C@@H](Cc2c[nH]c3ccccc23)NC1=O [BQ-123] (cyclo(L[dW][dD]P[dV])),129 and 130
2,CN(C)c1ccnc2sc3c(=O)n(N4CCCCCC4)cnc3c12,138 and 131
